# Compounds with a hit are over-represented: about 1.8% of the library has one in this group of screens.
# M4 ag: CHRM4 agonism in calcium assay. P08173. activation, % at 3 µM. CHO-K1 hM4/Gqi5, Fluo-8 calcium fluorescence; vehicle 0%, full acetylcholine response 100%. hit rate 0.14% among 360,000;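 active = activation above the run mean over all test wells plus 3 SD, cut at about 32% in these data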;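 note: peak over basal fluorescence ratio per well then scaled between controls; 0% = DMSO wells and 100% = acetylcholine at EC100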
# Target sequence (P08173 whole entry, looked up): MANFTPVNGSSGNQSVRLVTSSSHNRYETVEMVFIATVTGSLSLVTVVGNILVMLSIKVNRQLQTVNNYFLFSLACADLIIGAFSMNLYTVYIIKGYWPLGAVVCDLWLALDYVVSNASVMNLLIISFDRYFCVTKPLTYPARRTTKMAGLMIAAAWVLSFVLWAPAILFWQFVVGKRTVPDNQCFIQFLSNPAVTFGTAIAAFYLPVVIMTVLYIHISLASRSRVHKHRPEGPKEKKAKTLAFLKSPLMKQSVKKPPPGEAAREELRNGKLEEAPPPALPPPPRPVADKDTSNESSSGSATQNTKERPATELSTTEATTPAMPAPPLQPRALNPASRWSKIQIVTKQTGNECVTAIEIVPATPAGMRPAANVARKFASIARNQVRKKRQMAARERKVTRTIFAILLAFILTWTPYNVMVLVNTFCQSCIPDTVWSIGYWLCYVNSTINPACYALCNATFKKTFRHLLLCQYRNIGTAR
# CHRM5 antagonist: antagonists of human muscarinic M5 receptor (CHRM5) | P08912 | CHO-hM5 cells, Fluo-8 calcium fluorescence, ACh EC80 | inhibition, % at 3 µM | hit rate 0.59% among 360,000 | AID 624040;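 active = inhibition above a per-plate cutoff, the mean of that plate's test compounds plus 3 SD, cut at about 27% in these data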;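 note: 0% = acetylcholine EC80 with DMSO and 100% = DMSO without agonist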
# CHRM4 PAM: CHRM4 positive allosteric modulation. P08173. CHO-K1 hM4/Gqi5, Fluo-8 calcium fluorescence, ACh EC20; 0% = ACh EC20, 100% = maximal ACh. activation, % at 3 µM. hit rate 0.4% among 360,000. AID 624126;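 active = activation above its plate's cutoff, the mean activation of sample wells plus 3 SD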
# M5 ag: CHRM5 agonism in calcium assay | P08912 | CHO-K1 hM5 cells, Fluo-8 calcium fluorescence; 0% DMSO wells, 100% maximal acetylcholine response | activation, % at 3 µM | hit rate 0.19% among 360,000 | AID 624037;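 active = activation above the run's mean over test compounds plus 3 SD, cut at about 23% in these data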;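 note: signal is peak over basal fluorescence ratio across the kinetic read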
# M5 PAM: positive allosteric modulators of human muscarinic M5 receptor | hit rate 0.3% among 360,000 | AID 624038 | activation, % at 3 µM | CHO-K1 hM5, Fluo-8 calcium, ACh EC20 PAM; 0% = ACh EC20, 100% = ACh EC100;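 active = activation above the run cutoff, the mean activation of all test compounds plus 3 SD, cut at about 18% in these data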
#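 System: CHO-K1 hM5 cells. Reagent: acetylcholine, EC20 level. Compound dosing: single dose, 3 µM nominal final test concentration. Timing: Post-acetylcholine fluorescence recording 140 s. Detection: Fluo-8 calcium fluorescence. Read-out: % activation, ACh-normalized. Benchmarks: ACh EC20 and EC100 wells. Repeats: singlicate, one well per test compound.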
# M4 antag: blocks acetylcholine activation of human M4 receptor | P08173 | CHO-hM4 cells, ACh EC80, Fluo-8 calcium fluorescence | inhibition, % at 3 µM | hit rate 0.73% among 360,000;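 active = inhibition above its plate's cutoff, the mean inhibition of sample wells plus 3 SD, cut at about 27% in these data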;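 note: 0% = acetylcholine EC80 with DMSO and 100% = DMSO without agonist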
# The depositor's hits bear a star; ! = a repeat was not active.
SMILES,M4 ag,CHRM5 antagonist,CHRM4 PAM,M5 ag,M5 PAM,M4 antag
N#Cc1nc(-c2ccccc2F)oc1NCCc1ccccc1,0,5,7,-2,-9,27*
O=C(NCC1CCN(Cc2ccc(Cl)cc2)CC1)C1CCCN(c2ncnc3c2nc2n3CCCCC2)C1 (centres undefined),10,10,-23,-9,-4,84*
Cc1ccccc1-c1cc(C(=O)NCc2cccc(C(F)(F)F)c2)n(CC2CC(c3cccnc3)=NO2)n1 (centres undefined),16,-3,-10,-7,-33,-2
NS(=O)(=O)c1ccc(N=Nc2c(O)ccc3ccccc23)cc1,1,4,-4,-1,1,-3
Cc1ccc(-c2nc3cccnc3o2)cc1NC(=O)COc1ccc(C(C)(C)C)cc1,10,27*,-9,1,-13,25
CC1(C#CC[N+]2(C)CCCCC2)CCC2C(O1)c1ccccc1OC2(C)C (centres undefined),84*,88*,-30,76*,-35,79*
O=c1[nH]c(C2CCN(S(=O)(=O)c3ccc(F)cc3)CC2)nc2c1nnn2Cc1ccc2c(c1)OCCO2,-1,0,-12,-7,-3,81*
O=C(Nc1c(-c2ccc(Cl)cc2)[nH][nH]c1=O)c1ccccn1,1,-5,7,-1,-2,-10
C#Cc1ccc([C@H]2C=C(C(=O)NCc3ccccc3)O[C@@H](OCC)[C@@H]2CCCO)cc1,2,34*,-6,-11,-40,-5
Cc1nc(N)sc1C(=O)N/N=C/c1ccc([N+](=O)[O-])cc1,1,12,-5,-1,0,-7
COc1ccccc1-c1cc(C(F)(F)F)nc(S(=O)(=O)CCCC(=O)O)n1,0,6,7,-3,3,4
CCOC(=O)C1(COCc2ccccc2)CCCCC1=O (centres undefined),0,1,-1,0,2,-9
O=[N+]([O-])c1ccc2c(c1)C(N1CCN(CCO)CC1)Cc1ccc(F)cc1S2 (centres undefined),14,1,-12,-3,-8,17
Cc1cc(C)c(NC(=S)NC(NC(=O)c2ccccc2)C(Cl)(Cl)Cl)c(C)c1 (centres undefined),7,27*,-1,5,16,7
CC1CN(C(=O)CCC(=O)NCCCN2C(C)CCCC2C)c2ccccc2O1 (centres undefined),0,-4,6,-2,3,-15
CCn1nc(C(=O)OCC(=O)c2ccc(F)cc2)c2ccccc2c1=O,7,-7,28*,-5,-4,-8
CCOC(=O)N1CCN(C(=O)C2CCN(C(=O)c3ccc(C(C)(C)C)cc3)CC2)CC1,2,11,2,-2,-2,-14
Cc1ccccc1-c1noc(N)c1C#N,1,-8,43*,-2,25*,-9
CCC(c1nnnn1-c1ccc(OC)cc1)N1CCN(C/C=C/c2ccccc2)CC1 (centres undefined),6,14,-5,-7,-17,-18
Cc1cccc(NC(=O)COC(=O)CCc2c[nH]c3ccccc23)c1C,2,-8,22*,2,3,-21
Cc1cc(SCCC(=O)O)nc2c(C)cccc12,1,-3,3,-11,33*,-9
CCOC(=O)Cn1cnc(-c2ccc([N+](=O)[O-])cc2)c1,3,2,27*,0,1,3
COc1ccc(C2NC(=S)N3C(c4ccc(OC)cc4)NC(=S)N23)cc1 (centres undefined),1,0,17,-5,-2,-2
Cc1nc2nc(CNC(=O)OC(C)(C)C)nn2c(C)c1CCC(=O)Nc1ccc2c(c1)OCO2,2,20,2,-5,-8,3
O=C(NC1(C(=O)O)CCCC1)c1ccccc1,1,13,16*,0,-2,-8
SMILES,M4 ag,CHRM5 antagonist,CHRM4 PAM,M5 ag,M5 PAM,M4 antag
COc1cc(NC(=O)c2cc(Cl)ccc2Cl)ccc1-c1cc2ccccc2oc1=O,1,-9,14,-1,3,1
CCOC(=O)c1cc(C#N)c(N2CCN(c3ccc(OC)cc3)CC2)[nH]c1=O,3,6,16,11,26*,-5
COc1cccc(C(=O)NCC2CCCN(C(=O)Cc3cccc(C)c3)C2)c1OC (centres undefined),5,-3,1,0,-2,-4
CC1C(=O)N(Cc2cn(CCC3OCCCO3)nn2)CCS(=O)(=O)N1Cc1ccc(-c2ccc(F)cc2)cc1 (centres undefined),17,7,-9,1,-8,-2
CC(=O)NCC(=O)N(c1ccccc1)C1(C(=O)NC2CCCCC2)CCCCC1,1,-4,10,-3,20*,5
CCOC(=O)c1ccc(NC(=O)Nc2nc3ccccc3s2)cc1,1,6,-15,0,-12,61*
CCOc1cc(C(=O)NCC(C)CN(C)C)cc(OCC)c1OCC (centres undefined),0,6,1,-1,-2,7
Cc1cccc(C)c1-c1ccc(CN2C(CC(C)C)C(=O)N(Cc3cn(CCO)nn3)CCS2(=O)=O)cc1 (centres undefined),29,11,-13,3,-13,28*
O=C(NCc1ccccc1)C(c1ccc(C(F)(F)F)cc1)n1c(=O)c(-c2cc3ccccc3[nH]2)nc2ccccc21 (centres undefined),2,-6,8,4,1,-6
CN1CCCC1CCOC(C)(c1ccccc1)c1ccc(Cl)cc1 (centres undefined),15,98*,-18,3,-18,98*
O=C(Nc1ccc(Br)cc1)c1ccc(N2C(=O)C3CC=C(Cl)CC3C2=O)cc1 (centres undefined),3,-5,-1,-1,-5,-2
Nc1nc(N2CCCCC2)nc2ccccc12,1,16,-19,-8,-23,22
COc1ccc(C)cc1S(=O)(=O)N1CCC(C(=O)NC2CCCC2)CC1,4,4,20*,3,-1,-6
O=C(Nc1ccc(F)cc1)c1cc(S(=O)(=O)Nc2ccc(F)cc2)cs1,10,32*,-12,3,-23,8
COc1ccc(C(=O)C2CCCN(C(=O)c3cccnc3SC)C2)c(C)c1 (centres undefined),5,5,2,0,4,4
CC(C)[C@H](NC(=O)OCc1ccccc1)C(=O)OCC(=O)NC1(C#N)CCCC1,1,-2,16*,-5,11,1
C[C@H]1O[C@H](C2CCCC2)CC2=C1C(=O)OC(C)(C)O2,-1,-7,2,1,7,-5
